Reference: ChEMBL document CHEMBL4229342, “Synthesis of novel proxyphylline derivatives with dual Anti-Candida albicans and anticancer activity” (Eur J Med Chem, 2018)

Columns and labels:
Assay type in all cases: functional
[1] = tested on: Candida albicans; experiment: Growth inhibition of Candida albicans ATCC 90028 at 0.0313 ug/ml incubated for 18 hrs at 35 degC by broth microdilution method relative to control; conditions: ATCC 90028, 18 h, read-out: GI
[2] = tested on: Candida albicans; experiment: Growth inhibition of Candida albicans ATCC 90028 at 1 ug/ml incubated for 18 hrs at 35 degC by broth microdilution method relative to control; conditions: ATCC 90028, 18 h, read-out: GI
[3] = tested on: Candida albicans; experiment: Growth inhibition of Candida albicans ATCC 90028 at 0.0625 ug/ml incubated for 4 hrs at 35 degC by broth microdilution method relative to control; conditions: ATCC 90028, 4 h, read-out: GI
[4] = tested on: Candida albicans; experiment: Growth inhibition of Candida albicans ATCC 90028 at 8 ug/ml incubated for 4 hrs at 35 degC by broth microdilution method relative to control; conditions: ATCC 90028, 4 h, read-out: GI
[5] = tested on: Candida albicans; experiment: Growth inhibition of Candida albicans ATCC 90028 at 0.0625 ug/ml incubated for 18 hrs at 35 degC by broth microdilution method relative to control; conditions: ATCC 90028, 18 h, read-out: GI
[6] = tested on: MCF7; experiment: Antiproliferative activity against human MCF7 cells assessed as cell viability at 200 uM after 72 hrs by MTT assay; conditions: MCF7, 72 h, read-out: Activity
Procedure, shortened: (§1)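 MTT viability assay in CCRF-CEM and MCF-7 cells after 72 h exposure at 25, 50, 100 and 200 µM. Results are relative to control cells without inhibitor in 0.5% DMSO. Done in triplicate; values are means ± SD of three independent experiments.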

[7] = tested on: Candida albicans; experiment: Growth inhibition of Candida albicans ATCC 90028 at 0.125 ug/ml incubated for 18 hrs at 35 degC by broth microdilution method relative to control; conditions: ATCC 90028, 18 h, read-out: GI
[8] = tested on: Candida albicans; experiment: Growth inhibition of Candida albicans ATCC 90028 at 16 ug/ml incubated for 48 hrs at 35 degC by broth microdilution method relative to control; conditions: ATCC 90028, 48 h, read-out: GI
[9] = tested on: Candida albicans; experiment: Growth inhibition of Candida albicans ATCC 90028 at 2 ug/ml incubated for 4 hrs at 35 degC by broth microdilution method relative to control; conditions: ATCC 90028, 4 h, read-out: GI
[10] = tested on: Candida albicans; experiment: Growth inhibition of Candida albicans ATCC 90028 at 2 ug/ml incubated for 18 hrs at 35 degC by broth microdilution method relative to control; conditions: ATCC 90028, 18 h, read-out: GI
[11] = tested on: Candida albicans; experiment: Growth inhibition of Candida albicans ATCC 90028 at 1 ug/ml incubated for 4 hrs at 35 degC by broth microdilution method relative to control; conditions: ATCC 90028, 4 h, read-out: GI
[12] = tested on: CCRF-CEM; experiment: Antiproliferative activity against human CCRF-CEM cells assessed as cell viability at 100 uM after 72 hrs by MTT assay; conditions: read-out: Activity; procedure, shortened: as §1
[13] = tested on: Candida albicans; experiment: Growth inhibition of Candida albicans ATCC 90028 at 0.5 ug/ml incubated for 18 hrs at 35 degC by broth microdilution method relative to control; conditions: ATCC 90028, 18 h, read-out: GI
[14] = tested on: Candida albicans; experiment: Growth inhibition of Candida albicans ATCC 90028 at 16 ug/ml incubated for 18 hrs at 35 degC by broth microdilution method relative to control; conditions: ATCC 90028, 18 h, read-out: GI
[15] = tested on: MCF7; experiment: Antiproliferative activity against human MCF7 cells assessed as cell viability at 100 uM after 72 hrs by MTT assay; conditions: MCF7, 72 h, read-out: Activity; procedure, shortened: as §1
[16] = tested on: CCRF-CEM; experiment: Antiproliferative activity against human CCRF-CEM cells assessed as cell viability at 50 uM after 72 hrs by MTT assay; conditions: read-out: Activity; procedure, shortened: as §1
[17] = tested on: Candida albicans; experiment: Growth inhibition of Candida albicans ATCC 90028 at 0.5 ug/ml incubated for 4 hrs at 35 degC by broth microdilution method relative to control; conditions: ATCC 90028, 4 h, read-out: GI
[18] = tested on: Candida albicans; experiment: Fungicidal activity against Candida albicans ATCC 90028 assessed as log reduction in cell viability at 16 ug/ml after 48 hrs at 35 degC
Procedure, shortened: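 MFC assay on C. albicans ATCC 90028 following M27-A3, at the molar equivalent of 16 µg/mL. CFU of treated cells were compared with CFU of the untreated inoculum. Activity is given as lg R = lg CFU/mL control − lg CFU/mL treated, and lg R ≥3 was defined as fungicidal. Values are means of two independent experiments.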

[19] = tested on: MCF7; experiment: Antiproliferative activity against human MCF7 cells assessed as cell viability at 50 uM after 72 hrs by MTT assay; conditions: MCF7, 72 h, read-out: Activity; procedure, shortened: as §1
[20] = tested on: Candida albicans; experiment: Growth inhibition of Candida albicans ATCC 90028 at 8 ug/ml incubated for 18 hrs at 35 degC by broth microdilution method relative to control; conditions: ATCC 90028, 18 h, read-out: GI
[21] = tested on: Candida albicans; experiment: Growth inhibition of Candida albicans ATCC 90028 at 4 ug/ml incubated for 18 hrs at 35 degC by broth microdilution method relative to control; conditions: ATCC 90028, 18 h, read-out: GI
[22] = tested on: Candida albicans; experiment: Growth inhibition of Candida albicans ATCC 90028 at 0.25 ug/ml incubated for 18 hrs at 35 degC by broth microdilution method relative to control; conditions: ATCC 90028, 18 h, read-out: GI
[23] = tested on: Candida albicans; experiment: Growth inhibition of Candida albicans ATCC 90028 at 0.125 ug/ml incubated for 4 hrs at 35 degC by broth microdilution method relative to control; conditions: ATCC 90028, 4 h, read-out: GI
[24] = tested on: Candida albicans; experiment: Growth inhibition of Candida albicans ATCC 90028 at 0.0313 ug/ml incubated for 4 hrs at 35 degC by broth microdilution method relative to control; conditions: ATCC 90028, 4 h, read-out: GI
[25] = tested on: MCF7; experiment: Antiproliferative activity against human MCF7 cells assessed as cell viability at 25 uM after 72 hrs by MTT assay; conditions: MCF7, 72 h, read-out: Activity; procedure, shortened: as §1
[26] = tested on: CCRF-CEM; experiment: Antiproliferative activity against human CCRF-CEM cells assessed as cell viability at 200 uM after 72 hrs by MTT assay; conditions: read-out: Activity; procedure, shortened: as §1
[27] = tested on: CCRF-CEM; experiment: Antiproliferative activity against human CCRF-CEM cells assessed as cell viability at 25 uM after 72 hrs by MTT assay; conditions: read-out: Activity; procedure, shortened: as §1
[28] = tested on: Candida albicans; experiment: Growth inhibition of Candida albicans ATCC 90028 at 0.25 ug/ml incubated for 4 hrs at 35 degC by broth microdilution method relative to control; conditions: ATCC 90028, 4 h, read-out: GI
[29] = tested on: Candida albicans; experiment: Growth inhibition of Candida albicans ATCC 90028 at 8 ug/ml incubated for 48 hrs at 35 degC by broth microdilution method relative to control; conditions: ATCC 90028, 48 h, read-out: GI

SMILES	inhibition of growth at 0.0313 µg/mL [1] [%]	inhibition of growth at 1 µg/mL [2] [%]	inhibition of growth at 0.0625 µg/mL [3] [%]	inhibition of growth at 0.0625 µg/mL [5] [%]	viability at 200 µM [6] [%]	inhibition of growth at 0.125 µg/mL [7] [%]	inhibition of growth at 16 µg/mL [8] [%]	inhibition of growth at 2 µg/mL [9] [%]	inhibition of growth at 2 µg/mL [10] [%]	inhibition of growth at 1 µg/mL [11] [%]	viability at 100 µM [12] [%]	inhibition of growth at 0.5 µg/mL [13] [%]	inhibition of growth at 16 µg/mL [14] [%]	viability at 100 µM [15] [%]	viability at 50 µM [16] [%]	inhibition of growth at 0.5 µg/mL [17] [%]	viability at 50 µM [19] [%]	viability at 25 µM [25] [%]	viability at 200 µM [26] [%]	viability at 25 µM [27] [%]	further results
COC(C(=O)OC(C)Cn1cnc2c1c(=O)n(C)c(=O)n2C)c1ccc2ccccc2c1 (stereo not drawn)	99	99.1	99.1	99.1	68.8	99.1	99	99.1	99	99	27.6	99.2	99.2	83.7	28.2	99.1	86.3	93.5	15	84.7	inhibition of growth at 8 µg/mL [4]: 99%; log(activity) [18]: 0.4; inhibition of growth at 8 µg/mL [20]: 99%; inhibition of growth at 4 µg/mL [21]: 99%; inhibition of growth at 0.25 µg/mL [22]: 99%; inhibition of growth at 0.125 µg/mL [23]: 99%; inhibition of growth at 0.0313 µg/mL [24]: 99.1%; inhibition of growth at 0.25 µg/mL [28]: 99.1%; inhibition of growth at 8 µg/mL [29]: 99%
Cc1ccc(C(=O)CC(=O)OC(C)Cn2cnc3c2c(=O)n(C)c(=O)n3C)cc1 (stereo not drawn)	100	100	99.3	99.8	82.7	100	99.1	99.2	100	99.2	67.3	99.8	100	86.6	74.2	99.2	82.2	89	31.6	89.5	log(activity) [18]: 0.5; inhibition of growth at 8 µg/mL [20]: 100%; inhibition of growth at 4 µg/mL [21]: 100%; inhibition of growth at 0.25 µg/mL [22]: 100%; inhibition of growth at 0.0313 µg/mL [24]: 99.8%; inhibition of growth at 0.25 µg/mL [28]: 99.2%; inhibition of growth at 8 µg/mL [29]: 99.3%
CC(Cn1cnc2c1c(=O)n(C)c(=O)n2C)OC(=O)C1c2ccccc2-c2ccccc21 (stereo not drawn)	99.8	99.8	99	99.7	28.3	99.7	99.3	99.4	100	99.3	0.1	99.8	99.8	63.5	2.8	99.1	85.1	101	2.3	41.5	inhibition of growth at 8 µg/mL [4]: 99.4%; log(activity) [18]: 0.8; inhibition of growth at 8 µg/mL [20]: 99.8%; inhibition of growth at 4 µg/mL [21]: 100%; inhibition of growth at 0.25 µg/mL [22]: 99.9%; inhibition of growth at 0.125 µg/mL [23]: 98.9%; inhibition of growth at 0.0313 µg/mL [24]: 99.3%; inhibition of growth at 0.25 µg/mL [28]: 99%; inhibition of growth at 8 µg/mL [29]: 99.4%
Brc1c(Br)c(Br)c2[nH]cnc2c1Br					1.7						0			9	0		24.6	19.6	0	6.3	
